In ChEMBL document CHEMBL2029339, “Acylthiourea, acylurea, and acylguanidine derivatives with potent hedgehog inhibiting activity” (J Med Chem, 2012):
Calls of active or inactive are those of the source. No cut-off for these calls is given here.

Legend:
Protein smoothened = Protein smoothened (Homo sapiens, UniProt Q99835); test: Displacement of BODIPY-labelled cyclopamine from human Smo receptor expressed in HEK293 cells after 2 hrs by fluorescence microscopy; assay type: cell-based
How it was run: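 HEK293 cells stably expressing human Smo, grown on poly-D-lysine coverslips and fixed in 4% paraformaldehyde. BODIPY fluorescence above the no-probe background, normalized to DAPI nuclear area in 3–4 fields per coverslip, given as % of probe-alone signal.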

[1] = target: Smoothened (Mus musculus) (UniProt P56726); test: Inhibition of Smo-mediated Hh signaling in mouse Shh-light2 cells by luciferase reporter gene assay
Smoothened (Mus musculus), sequence (P56726 whole entry, looked up): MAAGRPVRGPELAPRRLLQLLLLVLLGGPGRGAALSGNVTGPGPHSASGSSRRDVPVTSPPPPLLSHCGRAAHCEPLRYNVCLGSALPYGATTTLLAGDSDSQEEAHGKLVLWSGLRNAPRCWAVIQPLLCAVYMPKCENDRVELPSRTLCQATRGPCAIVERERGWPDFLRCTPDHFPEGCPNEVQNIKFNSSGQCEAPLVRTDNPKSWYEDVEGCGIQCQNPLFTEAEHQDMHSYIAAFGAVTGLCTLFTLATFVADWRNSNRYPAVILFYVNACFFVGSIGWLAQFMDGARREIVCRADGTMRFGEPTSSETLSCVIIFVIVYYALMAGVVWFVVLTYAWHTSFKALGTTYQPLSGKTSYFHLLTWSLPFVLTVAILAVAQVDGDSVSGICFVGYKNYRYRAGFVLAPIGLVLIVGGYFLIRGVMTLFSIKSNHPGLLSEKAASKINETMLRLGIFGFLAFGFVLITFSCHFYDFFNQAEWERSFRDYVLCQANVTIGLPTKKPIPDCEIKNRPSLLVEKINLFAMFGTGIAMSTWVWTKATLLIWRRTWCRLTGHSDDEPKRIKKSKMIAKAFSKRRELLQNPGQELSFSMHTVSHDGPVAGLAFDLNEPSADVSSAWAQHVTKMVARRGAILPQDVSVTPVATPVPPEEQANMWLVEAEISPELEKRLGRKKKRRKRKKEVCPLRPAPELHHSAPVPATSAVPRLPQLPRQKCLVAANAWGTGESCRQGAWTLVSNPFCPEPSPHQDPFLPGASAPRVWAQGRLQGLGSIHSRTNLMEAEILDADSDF

[2] = Ratio of cyclopamine IC50 to compound IC50 for inhibition of SAG-induced rat cerebellar granule cell precursors by [3H]-thymidine incorporation assay; assay type: functional
[3] = target: Smoothened (Mus musculus) (UniProt P56726); test: Inhibition of Smo-mediated Hh signaling in mouse Shh-light2 cells at 3 uM by luciferase reporter gene assay; details: Shh Light II
Rattus norvegicus = species: Rattus norvegicus; test: Antiproliferative activity against rat cerebellar granule cell precursors at 1 uM by [3H]-thymidine incorporation assay; assay type: functional
[4] = Ratio of Cur61414 IC50 to compound IC50 for inhibition of SAG-induced rat cerebellar granule cell precursors by [3H]-thymidine incorporation assay; assay type: functional
[5] = target: Smoothened (Mus musculus) (UniProt P56726); test: Inhibition of Smo-mediated Hh signaling in mouse Shh-light2 cells at 0.3 uM by luciferase reporter gene assay; details: Shh Light II
[6] = Antiproliferative activity against SAG-induced rat cerebellar granule cell precursors by [3H]-thymidine incorporation assay; assay type: functional
How it was run: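 Primary rat cerebellar granule cell precursors stimulated with SAG (0.01 μM) together with increasing concentrations of test compound. Proliferation read as [3H]-thymidine incorporation, expressed as % of maximal SAG response. Quadruplicates, n = 3–10 independent experiments. IC50 and Hill coefficient obtained by curve fitting.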

C3H 10T1/2 [7] = test: Inhibition of SAG-induced differentiation of mouse mesenchymal pluripotent C3H10T1/2 cells to alkaline phosphatase positive oeseoblasts at 10 uM after 6 days; details: C3H 10T1/2, 6 days
C3H 10T1/2 [8] = test: Inhibition of SAG-induced differentiation of mouse mesenchymal pluripotent C3H10T1/2 cells to alkaline phosphatase positive oeseoblasts after 6 days; details: C3H 10T1/2, 6 days
[9] = target: Smoothened (Mus musculus) (UniProt P56726); test: Antagonist activity at Smo receptor

Protein smoothened, sequence (Q99835 whole entry): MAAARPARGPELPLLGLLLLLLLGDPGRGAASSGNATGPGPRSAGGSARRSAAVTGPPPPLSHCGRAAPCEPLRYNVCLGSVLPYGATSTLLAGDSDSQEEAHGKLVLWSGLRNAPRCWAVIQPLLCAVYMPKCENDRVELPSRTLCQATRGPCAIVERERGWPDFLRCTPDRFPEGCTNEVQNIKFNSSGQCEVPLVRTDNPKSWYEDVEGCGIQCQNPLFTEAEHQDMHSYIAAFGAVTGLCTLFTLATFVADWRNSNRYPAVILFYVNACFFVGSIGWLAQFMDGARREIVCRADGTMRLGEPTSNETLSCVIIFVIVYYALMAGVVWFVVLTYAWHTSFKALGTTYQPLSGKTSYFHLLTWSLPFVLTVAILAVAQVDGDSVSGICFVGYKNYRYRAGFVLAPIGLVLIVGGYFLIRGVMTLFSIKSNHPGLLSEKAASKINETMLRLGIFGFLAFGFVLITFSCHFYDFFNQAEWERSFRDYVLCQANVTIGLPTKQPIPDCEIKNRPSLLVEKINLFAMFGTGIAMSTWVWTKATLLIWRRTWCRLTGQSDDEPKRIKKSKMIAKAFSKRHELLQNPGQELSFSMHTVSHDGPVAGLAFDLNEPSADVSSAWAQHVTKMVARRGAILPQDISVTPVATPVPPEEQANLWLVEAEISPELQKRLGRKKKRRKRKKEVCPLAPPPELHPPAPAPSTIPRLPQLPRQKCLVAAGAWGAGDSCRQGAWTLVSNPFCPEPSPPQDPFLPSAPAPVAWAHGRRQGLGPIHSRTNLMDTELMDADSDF

Compound	IC50 (Protein smoothened) [µM]	IC50 [1] [µM]	inhibition [3] [%]	inhibition [5] [%]	IC50 (C3H 10T1/2 [8]) [µM]	IC50 [9] [µM]	Ratio IC50 [2]	Activity (Rattus norvegicus)	Ratio IC50 [4]	IC50 [6] [µM]	inhibition at 10 µM (C3H 10T1/2 [7]) [%]
COc1cc(C(=O)NC(=S)Nc2ccc(Cl)c(C(=O)Nc3ccccc3)c2)cc(OC)c1OC	–	0.52	95	11	1.5	–	–	–	–	–	96
COc1cc(C(=O)NC(=S)Nc2ccc(C)c(C(=O)Nc3ccccc3)c2)cc(OC)c1OC	–	1.8	89	13	2.5	–	–	–	–	–	99
COc1cc(C(=O)NC(=S)Nc2cccc(-c3cn4ccccc4n3)c2)cc(OC)c1OC	–	0.82	93	–	0.55	–	–	–	–	–	94
COc1cc(C(=O)NC(=S)Nc2ccc(Cl)c(NC(=O)c3ccccc3)c2)cc(OC)c1OC	–	0.19	89	69	0.99	–	–	–	–	–	96
COc1cccc(CN(C(=O)CC(C)(C)C)[C@H]2C[C@@H](C(=O)N3CCNCC3)N(Cc3ccc4c(c3)OCO4)C2)c1	–	0.14	–	–	0.3	–	–	–	–	0.095	–
COc1cc(C(=O)NC(=S)Nc2ccc(Cl)c(NC(=O)c3ccc(-c4ccccc4)cc3)c2)cc(OC)c1OC	–	0.13	99	85	0.38	–	–	–	–	–	101
COc1cc(C(=O)NC(=O)Nc2cccc(NC(=O)c3cc4ccccc4[nH]3)c2)cc(OC)c1OC	–	0.11	90	85	0.22	–	–	–	–	–	97
COc1cc(C(=O)NC(=N)Nc2cccc(NC(=O)c3ccccc3)c2)cc(OC)c1OC	–	0.29	–	–	0.43	0.29	–	–	–	–	–
COc1cc(C(=O)NC(=S)Nc2cccc(-c3cc4ccccc4[nH]3)c2)cc(OC)c1OC	–	0.18	90	–	0.28	–	–	–	–	–	102
COc1cc(C(=O)NC(=S)Nc2cccc(NC(=O)c3ccc(-c4ccc(F)cc4)cc3)c2)cc(OC)c1OC	–	0.1	97	–	0.14	–	–	–	–	–	95
COc1cc(C(=O)NC(=N)Nc2cccc(NC(=O)c3ccc(N4CCOCC4)cc3)c2)cc(OC)c1OC	–	0.22	–	–	0.2	–	–	–	–	–	–
COc1cc(C(=O)NC(=N)Nc2ccc(C)c(NC(=O)c3cccc(-c4ccccc4)c3)c2)cc(OC)c1OC	–	0.11	–	–	0.26	–	–	–	–	–	–
COc1cc(C(=O)NC(=N)Nc2cccc(-n3ccc4ccccc43)c2)cc(OC)c1OC	–	0.9	–	–	0.39	–	–	–	–	–	–
CC1=C2C[C@H]3[C@@H](CC=C4C[C@@H](O)CC[C@@]43C)[C@@H]2CC[C@]12O[C@@H]1C[C@H](C)CN[C@H]1[C@H]2C [CYCLOPAMINE]	–	–	–	–	0.62	–	–	–	–	0.1	98
COc1cc(C(=O)NC(=S)Nc2cccc(NC(=O)c3ccccc3)c2)cc(OC)c1OC	0.3	0.65	96	15	0.9	0.65	–	inactive	–	0.338	96

Now those with a lower IC50 (C3H 10T1/2 [8]), led by results:

IC50 (Protein smoothened) [µM]	IC50 [1] [µM]	inhibition [3] [%]	inhibition [5] [%]	IC50 (C3H 10T1/2 [8]) [µM]	IC50 [9] [µM]	Compound	Ratio IC50 [2]	Activity (Rattus norvegicus)	Ratio IC50 [4]	IC50 [6] [µM]	inhibition at 10 µM (C3H 10T1/2 [7]) [%]
0.063	0.041	98	98	0.06	–	COc1cc(C(=O)NC(=S)Nc2ccc(C)c(NC(=O)c3ccc(-c4ccccc4)cc3)c2)cc(OC)c1OC	20	inactive	20	0.009	100
–	0.09	89	–	0.08	–	COc1cc(C(=O)NC(=S)Nc2cccc(NC(=O)c3ccc(-c4ccccc4)cc3)c2)cc(OC)c1OC	–	–	–	–	62
0.005	0.015	–	–	0.011	–	COc1cc(C(=O)NC(=N)Nc2ccc(C)c(NC(=O)c3ccc(-c4ccccc4)cc3)c2)cc(OC)c1OC	20	inactive	20	0.006	–
–	0.029	97	96	0.03	–	COc1cc(C(=O)NC(=S)Nc2ccc(C)c(NC(=O)c3ccc(-c4ccc(F)cc4)cc3)c2)cc(OC)c1OC	–	–	–	–	86
–	0.08	98	95	0.1	–	COc1cc(C(=O)NC(=O)Nc2ccc(Cl)c(NC(=O)c3ccc(-c4ccccc4)cc3)c2)cc(OC)c1OC	–	–	–	–	72
0.107	0.16	96	76	0.13	0.16	COc1cc(C(=O)NC(=O)Nc2cccc(NC(=O)c3ccccc3)c2)cc(OC)c1OC	–	inactive	–	0.106	101
–	–	–	–	0.011	–	CS(=O)(=O)c1ccc(C(=O)Nc2ccc(Cl)c(-c3ccccn3)c2)c(Cl)c1 [VISMODEGIB]	–	–	–	0.004	99
–	0.07	–	–	0.13	–	COc1cc(C(=O)NC(=N)Nc2ccc(Cl)c(NC(=O)c3ccc(-c4ccccc4)cc3)c2)cc(OC)c1OC	–	–	–	–	–
0.024	0.013	99	96	0.025	–	COc1cc(C(=O)NC(=O)Nc2ccc(C)c(NC(=O)c3ccc(-c4ccccc4)cc3)c2)cc(OC)c1OC	20	inactive	20	0.006	101
–	0.014	–	–	0.011	–	COc1cc(C(=O)NC(=N)Nc2ccc(C)c(NC(=O)c3ccc(-c4ccc(F)cc4)cc3)c2)cc(OC)c1OC	–	–	–	–	–
